Measurements as given in ChEMBL document CHEMBL4732036, “Phenyl bioisosteres in medicinal chemistry: discovery of novel gamma-secretase modulators as a potential treatment for Alzheimer''s disease” (RSC Med Chem, 2021).
≈ marks a conversion by molar mass, not a printed value.

Key:
[1] = Solubility of compound in PBS buffer at pH 6.5 incubated for over night by HPLC-UV based LYSA assay; assay type: physicochemical
Outline: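 Duplicate samples from 10 mM DMSO stocks. DMSO evaporated, residue dissolved in 0.05 M phosphate buffer, pH 6.5, stirred 1 h, shaken 2 h, left overnight, then filtered. Filtrate and its 1/10 dilution measured by direct UV or HPLC-UV against a four-point calibration curve.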

[2] = Distribution coefficient between 1-octanol and phosphate buffer, logD of the compound after 24 hrs by shake flask assay; assay type: physicochemical; settings: 1-octanol/phosphate buffer
Outline: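 CAMDIS high-throughput shake-flask method. PVDF membranes impregnated with 1-octanol are dipped in 25 mM phosphate buffer, pH 7.4, containing the compound, then shaken 24 h at 23 °C. Remaining aqueous concentration measured by LC/MS. logD calculated from the aqueous concentration with and without octanol impregnation, and the phase ratio.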

Gamma-secretase = test: Modulatory activity of gamma secretase in human H4 cells overexpressing human APP695 K595N/M596L mutant assessed as decrease in amyloidbeta42 levels at 24 hrs by Alphalisa method; assay type: cell-based
Outline: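 H4 neuroglioma cells stably expressing APP695 Swedish mutant, in IMDM with 10% FCS and […] hygromycin B, at 37 °C, 5% CO2. Compounds added 3-4 h after plating and incubated 24 h, typically 4 µM down to 0.0013 µM in half-log steps (8 points), final Me2SO 0.4%. Secreted Aβ in supernatant quantified by AlphaLisa (3 h antibody mix, then donor beads 30 min, RT). IC50 by nonlinear regression.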

solubility at 12 h [1] | logD at 24 h [2] | IC50 (Gamma-secretase) | Structure (SMILES)
15 µg/mL (≈ 33.9 µM) | 4.1 | 118 nM | Cc1nnc(C23CCC(Nc4nc(Oc5cccc(Cl)c5)n(C(C)C)n4)(CC2)CC3)o1
0.4 µg/mL (≈ 0.817 µM) | 3.7 | 21 nM | Cc1nnc(C23CCC(Nc4nc5n(n4)CCCN5c4ccc(OC(F)(F)F)cc4)(CC2)CC3)o1
< 0.1 µg/mL | > 4 | 227 nM | Cc1nnc(-c2ccc(Nc3nc4n(n3)CCCN4c3ccc(OC(F)(F)F)cc3)cc2)o1
7 µg/mL (≈ 14.5 µM) | 3.4 | 17 nM | Cc1cc(N2CC3CCC(C2)C3Nc2nc3n(n2)CCCC[C@H]3c2ccc(F)c(F)c2F)ncn1 (some centres undefined)
< 0.1 µg/mL | 3.2 | 95 nM | Cc1nnc(-c2ccc(Nc3nc4n(n3)CCCN4c3cccc(Cl)c3)cc2)o1
18 µg/mL (≈ 38.4 µM) | 4 | 38 nM | Cc1nnc(N2CC3CCC(C2)C3Nc2nc(Cc3ccc(Cl)cc3)cc(C(C)(C)O)n2)o1 (centres undefined)
233 µg/mL (≈ 528 µM) | 2.7 | 34 nM | Cc1nnc(N2CC3CCC(C2)C3Nc2nc3n(n2)CCCN3c2cccc(Cl)c2)o1 (centres undefined)
< 0.1 µg/mL | > 4 | 478 nM | Cc1nnc(-c2ccc(Nc3nc(Cc4ccc(Cl)cc4)cc(C(C)(C)O)n3)cc2)o1
11 µg/mL (≈ 25.8 µM) | 4 | 520 nM | Cc1nnc(C23CC(Nc4nc(Cc5ccc(Cl)cc5)cc(C(C)(C)O)n4)(C2)C3)o1
1 µg/mL (≈ 2.27 µM) | 3.8 | 11 nM | Cc1cc(C23CC(Nc4nc5n(n4)CCCC[C@H]5c4ccc(F)c(F)c4F)(C2)C3)ncn1
106 µg/mL (≈ 216 µM) | 3.5 | 46 nM | Cc1nnc(N2CC3CCC(C2)C3Nc2nc3n(n2)CCCN3c2ccc(OC(F)(F)F)cc2)o1 (centres undefined)
88 µg/mL (≈ 220 µM) | 4.1 | 214 nM | Cc1nnc(C23CC(Nc4nc(Oc5cccc(Cl)c5)n(C(C)C)n4)(C2)C3)o1
167 µg/mL (≈ 420 µM) | 2.4 | 777 nM | Cc1nnc(C23CC(Nc4nc5n(n4)CCCN5c4cccc(Cl)c4)(C2)C3)o1
3.2 µg/mL (≈ 7.15 µM) | 2.8 | 587 nM | Cc1nnc(C23CC(Nc4nc5n(n4)CCCN5c4ccc(OC(F)(F)F)cc4)(C2)C3)o1
< 0.1 µg/mL | > 4 | 510 nM | Cc1nnc(-c2ccc(Nc3nc(Oc4cccc(Cl)c4)n(C(C)C)n3)cc2)o1
132 µg/mL (≈ 300 µM) | 3.1 | 114 nM | Cc1nnc(C23CCC(Nc4nc5n(n4)CCCN5c4cccc(Cl)c4)(CC2)CC3)o1
104 µg/mL (≈ 234 µM) | 3.6 | 42 nM | Cc1nnc(N2CC3CCC(C2)C3Nc2nc(Oc3cccc(Cl)c3)n(C(C)C)n2)o1 (centres undefined)
< 0.1 µg/mL | > 4 | 146 nM | Cc1nnc(C23CCC(Nc4nc(Cc5ccc(Cl)cc5)cc(C(C)(C)O)n4)(CC2)CC3)o1
